Test results from ChEMBL document CHEMBL4364341, “Radiosensitization of Head and Neck Squamous Cell Carcinoma (HNSCC) by a Podophyllotoxin” (ACS Med Chem Lett, 2019).
Calls of active or inactive are those of the source. The calls are words filed in the database; no cut-off is given here.

Columns and labels:
SCC-25 [1] = assay: Synergistic induction of apoptosis in human SCC25 cells at 0.5 uM followed irradiation with 5Gy IR by annexin V FITC and propidium iodide staining based flow cytometry; assay type: functional, cell-based; details: TDE = time-dependent effect
Summary of the method: (§1)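 FaDu or SCC-25 cells, untreated, given 5 Gy IR, drug, or both. Apoptotic cells measured by annexin V flow cytometry 48 h after treatment. Percentage compared with control by t test.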

SCC-25 [2] = assay: Synergistic antiproliferative activity against human SCC25 cells assessed as fractional inhibition at 0.005 uM preincubated for 1 hr followed by irradiation with 5 Gy IR and measured after 6 days by MTT assay (reference value: 0.133); assay type: functional
Summary of the method: (§2)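 SCC-25 cells seeded 1000/well in 96-well plates in DMEM/10% FBS and left 24 h. Drug or vehicle added, then after 1 h X-irradiated to 2.5, 5 or 10 Gy on one plate using a shifted lead shield. Plates incubated 6 days, then MTT (0.5 mg/mL, 45 min), DMSO solubilisation, absorbance at 570 nm. Fractional inhibition = 1 − fraction of surviving cells.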

SCC-25 [3] = assay: Synergistic induction of cell cycle arrest in human SCC25 cells assessed as decrease in accumulation at G0/G1 phase at 0.5 uM followed irradiation with 5Gy IR incubated for 24 hrs by propidium iodide staining based flow cytometry; assay type: functional
Summary of the method: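 FaDu or SCC-25 cells, untreated, given 5 Gy IR, drug, or drug plus 5 Gy. Cell-cycle distribution by propidium iodide staining and flow cytometry at 6 h and 24 h after treatment. G0/G1, S and G2/M fractions compared with control by t test.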

FaDu [4] = assay: Inhibition of colony formation in human FADU cells incubated for 10 to 14 days by crystal violet staining based assay; assay type: functional, cell-based
SCC-25 [5] = assay: Antiproliferative activity against human SCC25 cells assessed as fractional inhibition at 0.05 uM after 6 days in absence of irradiation by MTT assay; assay type: functional
Summary of the method: (§3)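 FaDu or SCC-25 cells were grown in DMEM with 10% FBS at 37 °C and 5% CO2. They were seeded at 1000 cells/well in 96-well plates for 24 h, then dosed with compound (fresh DMSO stock diluted in medium) or vehicle. After 1 h, X-rays were given with a sliding 5 mm lead shield, so one plate held 0, 2.5, 5 and 10 Gy columns. After 6 days, MTT (0.5 mg/mL, 45 min) was added, then DMSO, and A570 was read. Values were normalised to the unirradiated vehicle control. Fractional inhibition = 1 − surviving fraction.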

SCC-25 [6] = assay: Synergistic antiproliferative activity against human SCC25 cells assessed as combination index at 5 uM preincubated for 1 hr followed by irradiation with 2.5 Gy IR and measured after 6 days by MTT assay; assay type: functional
Summary of the method: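 SCC-25 cells grown in DMEM with 10% FBS at 37 °C, 5% CO2, seeded 1000 cells/well in 96-well plates and left 24 h. Drug in DMSO, diluted in complete medium, added 1 h before X-irradiation. A movable 5 mm lead shield gave 0, 2.5, 5 or 10 Gy on one plate. After 6 days, MTT readout at 570 nm. Combination index by Chou–Talalay from viability data.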

FaDu [7] = assay: Synergistic induction of apoptosis in human FADU cells at 0.5 uM followed irradiation with 5Gy IR by annexin V FITC and propidium iodide staining based flow cytometry; assay type: functional, cell-based; details: TDE = time-dependent effect; summary of the method: as §1
SCC-25 [8] = assay: Synergistic antiproliferative activity against human SCC25 cells assessed as fractional inhibition at 0.05 uM preincubated for 1 hr followed by irradiation with 2.5 Gy IR and measured after 6 days by MTT assay (reference value: 0.011); assay type: functional; summary of the method: as §2
SCC-25 [9] = assay: Antiproliferative activity against human SCC25 cells assessed as fractional inhibition at 5 uM after 6 days in absence of irradiation by MTT assay; assay type: functional; summary of the method: as §3
FaDu [10] = assay: Synergistic antiproliferative activity against human FADU cells assessed as fractional inhibition at 5 uM preincubated for 1 hr followed by irradiation with 5 Gy IR and measured after 6 days by MTT assay (reference value: 0.097); assay type: functional; summary of the method: as §3
FaDu [11] = assay: Synergistic antiproliferative activity against human FADU cells assessed as combination index at 0.005 uM preincubated for 1 hr followed by irradiation with 10 Gy IR and measured after 6 days by MTT assay; assay type: functional
Summary of the method: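 Combination index was calculated by the Chou–Talalay median-effect method from the 6-day MTT viability data of the single-plate compound/X-ray (2.5, 5, 10 Gy) design. CI < 1 denotes synergy, CI = 1 additivity and CI > 1 antagonism.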

FaDu [12] = assay: Induction of cell cycle arrest in human FADU cells assessed as decrease in CDK1 at 0.5 uM incubated for 48 hrs by immunoblot analysis; assay type: functional, cell-based
Summary of the method: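 FaDu cells received compound at 0.5 μM, 5 Gy IR, or both. After 48 h, lysates were immunoblotted for NRF2, cyclin B1, CDK1, Bax and Bcl-2. Membranes were then stripped and reprobed for β-actin as the loading control.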

[13] = molecular target: T1, Nuclear factor erythroid 2-related factor 2 (Homo sapiens) (UniProt Q16236); assay: Inhibition of Nrf2 in human FADU cells at 0.5 uM incubated for 48 hrs by immunofluorescence analysis; assay type: cell-based
T1 sequence (whole entry): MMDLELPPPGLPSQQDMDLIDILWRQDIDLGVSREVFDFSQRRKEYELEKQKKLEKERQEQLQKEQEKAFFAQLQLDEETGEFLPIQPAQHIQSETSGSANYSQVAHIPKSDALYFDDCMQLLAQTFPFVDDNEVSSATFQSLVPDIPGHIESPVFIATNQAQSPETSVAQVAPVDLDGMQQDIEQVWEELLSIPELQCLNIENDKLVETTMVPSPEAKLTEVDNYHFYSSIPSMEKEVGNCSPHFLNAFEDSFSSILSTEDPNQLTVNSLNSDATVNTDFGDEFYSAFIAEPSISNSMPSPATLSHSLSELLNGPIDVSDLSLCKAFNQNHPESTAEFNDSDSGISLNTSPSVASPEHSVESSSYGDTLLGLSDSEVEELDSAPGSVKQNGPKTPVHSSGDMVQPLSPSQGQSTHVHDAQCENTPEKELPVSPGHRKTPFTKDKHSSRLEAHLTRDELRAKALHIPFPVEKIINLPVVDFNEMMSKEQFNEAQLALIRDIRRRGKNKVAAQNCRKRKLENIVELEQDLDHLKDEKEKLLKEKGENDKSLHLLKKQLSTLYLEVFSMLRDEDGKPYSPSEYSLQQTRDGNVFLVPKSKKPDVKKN
Summary of the method: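 FaDu cells received compound, 5 Gy IR, or both, and Nrf2 was imaged by immunofluorescence 48 h later.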

SCC-25 [14] = assay: Antiproliferative activity against human SCC25 cells assessed as fractional inhibition at 0.5 uM after 6 days in absence of irradiation by MTT assay; assay type: functional; summary of the method: as §3
FaDu [15] = assay: Antiproliferative activity against human FADU cells assessed as fractional inhibition at 0.005 uM after 6 days in absence of irradiation by MTT assay; assay type: functional; summary of the method: as §3
SCC-25 [16] = assay: Selectivity ratio of IC50 for antiproliferative activity against human SCC25 cells assessed as reduction in colony formation unit to IC50 for antiproliferative activity against human SCC25 cells assessed as reduction in colony formation unit followed by irradiation with 5 Gy IR; assay type: functional

In the case of `COc1ccc2c(c1)N(CCO)C1=C(C(=O)OC1)C2c1ccccc1` (stereo unspecified), the Activity (SCC-25 [1]) is reported as “Tde”, the “fractional inhibitory concentration index (FICI)” value (SCC-25 [2]) is reported as 0.157 and the Activity (SCC-25 [3]) is reported as “Active”. For the same compound, the IC50 (FaDu [4]) was 6.5 µM, the “fractional inhibitory concentration index (FICI)” value (SCC-25 [5]) was 0.005 and the CI (SCC-25 [6]) was 1.244. The Activity (FaDu [7]) was “Tde”, the “fractional inhibitory concentration index (FICI)” value (SCC-25 [8]) was 0.74 and the “fractional inhibitory concentration index (FICI)” value (SCC-25 [9]) was 0.744. For the same compound, the “fractional inhibitory concentration index (FICI)” value (FaDu [10]) was 0.633, the CI (FaDu [11]) was 0.856 and the Activity (FaDu [12]) was “Active”. The inhibition [13] was “Active”, the “fractional inhibitory concentration index (FICI)” value (SCC-25 [14]) was 0.361 and the “fractional inhibitory concentration index (FICI)” value (FaDu [15]) was 0.145. The “Ratio IC50” value (SCC-25 [16]) was 2.
